# According to ChEMBL document CHEMBL3217705, “Synthesis and evaluation of stable substrate analogs as potential modulators of cyclodiphosphate synthase IspF” (Medchemcomm, 2013):
# Activity calls are given as the source filed them. The rule behind the calls is not given here.
# What was measured:
# [1] = target: T1, 2-C-methyl-D-erythritol 2,4-cyclodiphosphate synthase (Escherichia coli (strain K12)) (UniProt P62617); assay: Activation of Escherichia coli IspF-MEP complex assessed as increase in rate of […] formation at 100 uM by HPLC based […] formation assay relative to untreated control
# T1 sequence (whole entry): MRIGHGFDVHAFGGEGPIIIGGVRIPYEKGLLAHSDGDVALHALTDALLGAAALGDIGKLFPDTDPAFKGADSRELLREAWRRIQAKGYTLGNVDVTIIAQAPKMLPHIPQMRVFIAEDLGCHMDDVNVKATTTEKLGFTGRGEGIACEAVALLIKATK
# [2] = target: T1, 2-C-methyl-D-erythritol 2,4-cyclodiphosphate synthase (Escherichia coli (strain K12)); assay: Activation of Escherichia coli IspF-MEP complex assessed as increase in rate of […] formation at 100 uM pre-incubated for 30 mins by HPLC based […] formation assay relative to untreated control
# [3] = target: T1, 2-C-methyl-D-erythritol 2,4-cyclodiphosphate synthase (Escherichia coli (strain K12)); assay: Activation of Escherichia coli IspF assessed as increase in rate of […] formation at 100 uM pre-incubated for 30 mins by HPLC based […] formation assay relative to untreated control
# [4] = target: T1, 2-C-methyl-D-erythritol 2,4-cyclodiphosphate synthase (Escherichia coli (strain K12)); assay: Activation of Escherichia coli IspF assessed as residual enzyme activity at 500 uM pre-incubated for 30 mins by HPLC based CMP formation assay
# [5] = target: T1, 2-C-methyl-D-erythritol 2,4-cyclodiphosphate synthase (Escherichia coli (strain K12)); assay: Inhibition of Escherichia coli IspF-MEP complex at 700 uM pre-incubated for 30 mins by HPLC based […] formation assay relative to untreated control
# Summary of the method: (§1)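 E. coli IspF alone or preformed IspF–MEP complex was incubated with 100 µM CDPME2P substrate. Test agents were present at 1000 µM or 700 µM, either without or after a 30 min pre-incubation. The rate of CMP formation was compared with a no-compound control run under the same pre-incubation; residual activity was taken after pre-incubation.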
# [6] = target: T1, 2-C-methyl-D-erythritol 2,4-cyclodiphosphate synthase (Escherichia coli (strain K12)); assay: Inhibition of Escherichia coli IspF-MEP complex at 700 uM by HPLC based […] formation assay; summary of the method: as §1
# [7] = target: T2, 2-C-methyl-D-erythritol 2,4-cyclodiphosphate synthase (Escherichia coli (strain K12), UniProt P62617); assay: Inhibition of Escherichia coli IspF-MEP complex by HPLC based […] formation assay
# T2 sequence (P62617 whole entry): T1 sequence (whole entry)
# [8] = target: T2, 2-C-methyl-D-erythritol 2,4-cyclodiphosphate synthase; assay: Inhibition of Escherichia coli IspF by HPLC based […] formation assay
# [9] = target: T1, 2-C-methyl-D-erythritol 2,4-cyclodiphosphate synthase (Escherichia coli (strain K12)); assay: Inhibition of Escherichia coli IspF-MEP complex at 100 uM pre-incubated for 30 mins by HPLC based […] formation assay
# [10] = target: T1, 2-C-methyl-D-erythritol 2,4-cyclodiphosphate synthase (Escherichia coli (strain K12)); assay: Inhibition of Escherichia coli IspF at 500 uM by HPLC based CMP formation assay
# [11] = target: T1, 2-C-methyl-D-erythritol 2,4-cyclodiphosphate synthase (Escherichia coli (strain K12)); assay: Inhibition of Escherichia coli IspF-MEP complex at 500 uM by HPLC based CMP formation assay; conditions: TDE = time-dependent effect
# [12] = target: T1, 2-C-methyl-D-erythritol 2,4-cyclodiphosphate synthase (Escherichia coli (strain K12)); assay: Activation of Escherichia coli IspF-MEP complex assessed as increase in rate of […] formation at 1000 uM pre-incubated for 30 mins by HPLC based […] formation assay relative to untreated control; summary of the method: as §1
# [13] = target: T1, 2-C-methyl-D-erythritol 2,4-cyclodiphosphate synthase (Escherichia coli (strain K12)); assay: Activation of Escherichia coli IspF-MEP complex assessed as increase in rate of […] formation at 1000 uM by HPLC based […] formation assay relative to untreated control; summary of the method: as §1
# [14] = target: T1, 2-C-methyl-D-erythritol 2,4-cyclodiphosphate synthase (Escherichia coli (strain K12)); assay: Activation of Escherichia coli IspF assessed as increase in rate of […] formation at 1000 uM pre-incubated for 30 mins by HPLC based […] formation assay relative to untreated control; summary of the method: as §1
# [15] = target: T1, 2-C-methyl-D-erythritol 2,4-cyclodiphosphate synthase (Escherichia coli (strain K12)); assay: Activation of Escherichia coli IspF assessed as assessed as residual enzyme activity at 1000 uM pre-incubated for 30 mins by HPLC based […] formation assay relative to untreated control; summary of the method: as §1
# [16] = target: T1, 2-C-methyl-D-erythritol 2,4-cyclodiphosphate synthase (Escherichia coli (strain K12)); assay: Activation of Escherichia coli IspF assessed as increase in rate of […] formation at 1000 uM by HPLC based […] formation assay relative to untreated control
# Summary of the method: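 IspF activity was read as the rate of CMP formation from 100 µM CDPME2P, with the test compound at 1000 µM. The rate is expressed relative to a control run without compound.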
smiles,measurement,setting,value
C[C@](O)(CO)[C@H](O)COP(=O)(O)CP(=O)(O)OC[C@H]1O[C@@H](n2ccc(N)nc2=O)[C@H](O)[C@@H]1O,Activity,[1],Active
same,fold change (FC),[2],1.3
same,fold change (FC),[3],2.2
same,Activity,[4],inactive
Nc1ccn([C@@H]2O[C@H](COP(=O)(O)CP(=O)(O)O)[C@@H](O)[C@H]2O)c(=O)n1,inhibition,[5],74%
same,inhibition,[6],69%
same,IC50,[7],343 µM
same,IC50,[8],797 µM
C[C@](O)(CO)[C@H](O)COP(=O)(O)OP(=O)(O)OC[C@H]1O[C@@H](n2ccc(N)nc2=O)[C@H](O)[C@@H]1O,Activity,[1],inactive
same,Activity,[2],inactive
same,Activity,[3],inactive
same,Activity,[4],inactive
C[C@@](CO)(OP(=O)(O)O)[C@H](O)COP(=O)(O)CP(=O)(O)OC[C@H]1O[C@@H](n2ccc(N)nc2=O)[C@H](O)[C@@H]1O,fold change (FC),[3],7.6
same,inhibition,[9],37%
same,inhibition,[10],inactive
same,inhibition,[11],tde
same,Activity,[4],60%
C[C@](O)(CO)[C@H](O)COP(=O)(O)CP(=O)(O)O,Activity,[12],inactive
same,Activity,[13],inactive
same,fold change (FC),[14],8.7
same,Activity,[15],54%
same,fold change (FC),[16],1.8
Nc1ccn([C@@H]2O[C@H](COP(=O)(O)OP(=O)(O)O)[C@@H](O)[C@H]2O)c(=O)n1,inhibition,[6],inactive
same,IC50,[8],768 µM
